From ChEMBL document CHEMBL6083209, “Pyridazinone-based derivatives as anticancer agents endowed with anti-microbial activity: molecular design, synthesis, and biological investigation” (RSC Med Chem, 2024)
≈ marks a conversion by molar mass, not a printed value. One block for each compound: values may come before it. Calls of active or inactive are those of the source. The calls are words filed in the database; no cut-off is given here.

Legend:
Staphylococcus aureus [1] = experiment: Antimicrobial activity against Staphylococcus aureus ATCC 29213; format: functional
[2] = Upregulation of Bax gene expression in human A549 cells assessed as fold increase by qRT-PCR analysis; format: functional
How it was run: (§1)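 A549/ATCC cells treated, total RNA DNase-treated and checked by 260/280 ratio (1.8–2.1). Reverse transcription with oligo-dT and MuLV RT: 25 °C 10 min, 42 °C 1 h, 99 °C 5 min. qPCR of 40 cycles (95 °C 15 s, 55 °C 30 s, 72 °C 30 s) followed by melt curve. Relative expression by the 2−ΔΔCT method, mean ± SEM.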

RXF 393 = experiment: Antiproliferative activity against human RXF 393 cells assessed as growth inhibition incubated for 48 hrs by SRB method; format: functional
How it was run: (§2)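 NCI-60 five-dose screen at 0.01, 0.1, 1, 10 and 100 μM, triplicate wells per dose. Cells were in RPMI 1640 with 5% FBS and 2 mM L-glutamine, pre-grown 24 h and then treated for 48 h at 37 °C. Read-out was TCA fixation and SRB absorbance at 515 nm.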

U-251 [3] = experiment: Antiproliferative activity against human U-251 cells assessed as growth inhibition at 10 uM incubated for 48 hrs by SRB method; format: functional; settings: read-out: GI
How it was run: (§3)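 NCI-60 one-dose screen at 10 μM. Cells were grown in RPMI 1640 with 5% FBS and 2 mM L-glutamine and plated at 5000–40 000 cells/well for 24 h. Drug exposure was 48 h at 37 °C, 5% CO2. Cells were fixed with TCA, stained with 0.4% SRB and read at 515 nm. Growth is expressed as percent of untreated control and time-zero plates.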

HOP-62 = experiment: Antiproliferative activity against human HOP-62 cells assessed as growth inhibition at 10 uM incubated for 48 hrs by SRB method; format: functional; settings: read-out: GI; how it was run: as §3
MDA-MB-231 = experiment: Antiproliferative activity against human MDA-MB-231 cells assessed as growth inhibition incubated for 48 hrs by SRB method; settings: MDA-MB-231, 48 h
[4] = Upregulation of p53 gene expression in human A549 cells assessed as fold increase by qRT-PCR analysis; format: functional; how it was run: as §1
UACC-62 [5] = experiment: Antiproliferative activity against human UACC-62 cells assessed as growth inhibition incubated for 48 hrs by SRB method; format: functional
How it was run: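 NCI-60 five-dose screen at 0.01, 0.1, 1, 10 and 100 μM, triplicate wells per dose. Cells grown in RPMI 1640/5% FBS, preincubated 24 h, then exposed 48 h at 37 °C. TCA fixation, SRB stain, A515.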

A549 [6] = experiment: Induction of cell cycle arrest in human A549 cells assessed as increase in cells at G0-G1 phase at GI50 concentration by flow cytometry analysis (reference value: 85.84%); format: functional
Escherichia coli = experiment: Antimicrobial activity against Escherichia coli ATCC 25922 by broth microdilution method
U-251 [7] = experiment: Antiproliferative activity against human U-251 cells assessed as growth inhibition incubated for 48 hrs by SRB method; format: functional; how it was run: as §2
Hs-578T = experiment: Antiproliferative activity against human Hs-578T cells assessed as growth inhibition incubated for 48 hrs by SRB method
A549 [8] = experiment: Induction of cell cycle arrest in human A549 cells assessed as decrease in cells at G2/M phase at GI50 concentration by flow cytometry analysis (reference value: 13.15 to 13.37%); format: functional; design: scale not given: the % may be the effect or the level left
A549 [9] = experiment: Induction of cell cycle arrest in human A549 cells assessed as increase in cells at G0-G1 phase at GI50 concentration by flow cytometry analysis (reference value: 85.46%); format: functional
A549 [10] = experiment: Induction of cell cycle arrest in human A549 cells assessed as increase in cells at G0-G1 phase at GI50 concentration by flow cytometry analysis (reference value: 85.41%); format: functional
UACC-257 = experiment: Antiproliferative activity against human UACC-257 cells assessed as growth inhibition incubated for 48 hrs by SRB method; format: functional; how it was run: as §2
Candida albicans = experiment: Antimicrobial activity against Candida albicans ATCC 10231 by broth microdilution method
SF-268 = experiment: Antiproliferative activity against human SF-268 cells assessed as growth inhibition incubated for 48 hrs by SRB method; format: functional; how it was run: as §2
SK-MEL-2 = experiment: Antiproliferative activity against human SK-MEL-2 cells assessed as growth inhibition at 10 uM incubated for 48 hrs by SRB method; format: functional; settings: read-out: GI; how it was run: as §3
HOP-92 = experiment: Antiproliferative activity against human HOP-92 cells assessed as growth inhibition incubated for 48 hrs by SRB method; format: functional; how it was run: as §2
SNB-19 = experiment: Antiproliferative activity against human SNB-19 cells assessed as growth inhibition at 10 uM incubated for 48 hrs by SRB method; format: functional; settings: read-out: GI; how it was run: as §3
NCI-H522 = experiment: Antiproliferative activity against human NCI-H522 cells assessed as growth inhibition incubated for 48 hrs by SRB method; format: functional; how it was run: as §2
SF-295 [11] = experiment: Antiproliferative activity against human SF-295 cells assessed as growth inhibition at 10 uM incubated for 48 hrs by SRB method; format: functional; settings: read-out: GI; how it was run: as §3
A549 [12] = experiment: Induction of cell cycle arrest in human A549 cells assessed as decrease in cells at S phase at GI50 concentration by flow cytometry analysis (reference value: 0.31 to 0.51%); format: functional; design: scale not given: the % may be the effect or the level left
SF-295 [13] = experiment: Antiproliferative activity against human SF-295 cells assessed as growth inhibition incubated for 48 hrs by SRB method; format: functional; how it was run: as §2
SNB-75 = experiment: Antiproliferative activity against human SNB-75 cells assessed as growth inhibition incubated for 48 hrs by SRB method; format: functional; how it was run: as §2
UACC-62 [14] = experiment: Antiproliferative activity against human UACC-62 cells assessed as growth inhibition at 10 uM incubated for 48 hrs by SRB method; format: functional; settings: read-out: GI
How it was run: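 NCI-60 one-dose screen at 10 μM. Cells grown in RPMI 1640 with 5% FBS and 2 mM L-glutamine, plated at 5000–40 000 cells/well and preincubated 24 h at 37 °C, 5% CO2. Drug exposure 48 h. Fixed with TCA and stained with 0.4% SRB, absorbance read at 515 nm. Percent growth calculated against untreated control and time-zero plates.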

A549 [15] = experiment: Downregulation of Bcl-2 gene expression in human A549 cells by qRT-PCR analysis; format: functional, cell-based; how it was run: as §1
Staphylococcus aureus [16] = experiment: Antimicrobial activity against Staphylococcus aureus ATCC 29213 by broth microdilution method
OVCAR-8 = experiment: Antiproliferative activity against human OVCAR-8 cells assessed as growth inhibition incubated for 48 hrs by SRB method; format: functional; how it was run: as §2

Compound: O=C(Nc1ccc(Cl)cc1)Nc1ccc(Cl)c(Cl)c1 [TRICLOCARBAN]
- MIC (Staphylococcus aureus [1]): 16 µg/mL (≈ 50.7 µM)

- GI50 (MDA-MB-231): 6.83 µM
- MIC (Escherichia coli): > 1020 µg/mL
- GI50 (U-251 [7]): 6.94 µM
- MIC (Candida albicans): 512 µg/mL (≈ 1330 µM)
- GI50 (NCI-H522): 4.55 µM
- MIC (Staphylococcus aureus [16]): 512 µg/mL (≈ 1330 µM)
- GI50 (OVCAR-8): 6.24 µM
Compound: O=C(NC(=S)Nc1ccc(-c2ccc(=O)[nH]n2)cc1)c1cccc(Cl)c1
- fold change (FC) [2]: 3
- GI50 (RXF 393): 6.6 µM
- inhibition of growth at 10 µM (U-251 [3]): 96.1%
- inhibition of growth at 10 µM (HOP-62): 94.6%
- fold change (FC) [4]: 3
- GI50 (UACC-62 [5]): 4.07 µM
- Activity (A549 [6]): 89.87%
- GI50 (Hs-578T): 5.8 µM
- Activity (A549 [8]): 8.95%
- Activity (A549 [9]): 89.51%
- Activity (A549 [10]): 90.86%
- GI50 (UACC-257): 5.59 µM
- GI50 (SF-268): 6.91 µM
- inhibition of growth at 10 µM (SK-MEL-2): 98%
- GI50 (HOP-92): 3.18 µM
- inhibition of growth at 10 µM (SNB-19): 91.2%
- inhibition of growth at 10 µM (SF-295 [11]): 93%
- Activity (A549 [12]): 0.19%
- GI50 (SF-295 [13]): 7.23 µM
- GI50 (SNB-75): 3.92 µM
- inhibition of growth at 10 µM (UACC-62 [14]): 91%
- Activity (A549 [15]): Active
